Measurements gathered from unrelated publications.
Each line is one published result; the experiments were not run side by side.
Cell line: HOP-92
Effect on: cell growth or viability

CCCc1n(Cc2ccc3ccccc3n2)cc[n+]1Cc1ccc2ccccc2n1  TGI (SRB): 3.23 µM
COc1ccc(-c2ccc(-c3ccc(C(=N)N)nc3)s2)cc1Cl  GI50 (SRB): 1.63 µM
CCCCc1n(Cc2ccc3ccccc3n2)cc[n+]1Cc1ccc2ccccc2n1  TGI (SRB): 3.36 µM
COc1ccc(C(=O)/C=C/c2cccc(Br)c2)cc1S(N)(=O)=O  GI50 (SRB; 48 h): 1.8 µM
O=C1NCCc2[nH]c(-c3ccncc3)cc21  IC50: 6.4 µM
COc1ccc(C(=O)/C=C/c2cccnc2)cc1S(N)(=O)=O  inhibition (SRB; 10 µM): 44%
O=C1NC(=NCc2cccs2)S/C1=C\c1ccc2ncccc2c1  IC50: 6.04 µM
CCc1n(Cc2ccc3ccccc3n2)cc[n+]1Cc1ccc2ccccc2c1  TGI (SRB): 0.671 µM
COc1ccc(-c2ccc(-c3ccc(C(=N)N)nc3)s2)cc1  GI50 (SRB): 1.5 µM
O=C1Nc2ccccc2C1=NNc1nnc2n1N=C(c1ccccc1)CS2  inhibition (SRB; 10 µM): 36%
COc1cccc(Oc2ccccc2NC(=O)CNC(=O)c2cccc3ccccc23)c1  GI50 (SRB; 48 h): 0.204 µM
